Measured values: article PMC8172216 (Pharmaceutical Biology, 2021)

Tests used:
[1] = Pharmacokinetics of saponins in rat plasma after oral gavage of raw; format: in vivo, Sprague–Dawley rats; details: for AUC0–t: SD rats, oral administration of SPN extract 1.0 g/kg; for AUC(0-t) / AUC(0-inf) / Cmax / Tmax / half-life: male, Sprague-Dawley, rat, plasma, po, 1 g/kg, oral gavage of raw P. notoginseng aqueous extract 1 g/kg, n = 6, mean ± SD; for AUC(0-t): AUC0–t; for AUC(0-t) / AUC(0-inf) / Cmax / Tmax: male SD rats; for AUC(0-inf): AUC0–∞; for half-life: t1/2, male SD rats; for time in which the maximum plasma concentration was achieved: after oral administration of RPN or SPN aqueous extract
Procedure, shortened: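 Male SD rats (200–250 g, n = 6/group) were acclimatised for 7 d and fasted overnight with water. They received a single oral gavage of aqueous extract at 1 g/kg (5 mL/kg). Heparinized orbital blood was taken pre-dose and at 5 min to 48 h, then centrifuged and stored at −40 °C. Plasma was methanol-precipitated with theophylline internal standard and analysed by MRM. Cmax and Tmax were read directly; AUC and t1/2 were non-compartmental; results are mean ± SD.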

[2] = ref Ma et al. [2021]; cited from earlier work

| AUC0–t [1] [ng/h/mL] | AUC(0-t) [1] [ng·h/mL] | AUC(0-inf) [1] [ng·h/mL] | Cmax [1] [ng/mL] | Tmax [1] [h] | half-life [1] [h] | time in which the maximum plasma concentration was achieved ([1]; rats) [h] | AUC0–t and Cmax, steamed versus raw group ([1]; oral dose of raw and steamed P. notoginseng aqueous extracts, rats) | Compound | bioavailability [2] [%] | detection in rat plasma ([1]; after oral administration of P. notoginseng extracts, rats, listed as GRg5) |
| --- | --- | --- | --- | --- | --- | --- | --- | --- | --- | --- |
| 1396.89 ± 595.14 | 3630 ± 569 | 4170 ± 733 | 164 ± 28.8 | 8.67 ± 2.73 | 13.9 ± 1.71 | – | – | CC(C)=CCC[C@](C)(O[C@@H]1O[C@H](CO)[C@@H](O)[C@H](O)[C@H]1O)[C@H]1CC[C@]2(C)[C@@H]1[C@H](O)C[C@@H]1[C@@]3(C)CC[C@H](O[C@@H]4O[C@H](CO)[C@@H](O)[C@H](O)[C@H]4O[C@@H]4O[C@H](CO)[C@@H](O)[C@H](O)[C@H]4O)C(C)(C)[C@@H]3CC[C@]12C [Rd, ginsenoside Rd] | – | – |
| – | – | – | – | – | – | – | – | CC(C)=CC/C=C(\C)[C@H]1CC[C@]2(C)[C@@H]1[C@H](O)C[C@@H]1[C@@]3(C)CC[C@H](O[C@@H]4O[C@H](CO)[C@@H](O)[C@H](O)[C@H]4O[C@@H]4O[C@H](CO)[C@@H](O)[C@H](O)[C@H]4O)C(C)(C)[C@@H]3CC[C@]12C [Rg5, ginsenoside Rg5] | 0.67 | could not be detected |
| 5094.06 ± 1453.14 | 15100 ± 2380 | 15200 ± 2440 | 997 ± 144 | 8.67 ± 1.63 | 9.58 ± 1.11 | – | – | CC(C)=CCC[C@](C)(O[C@@H]1O[C@H](CO[C@@H]2O[C@H](CO)[C@@H](O)[C@H](O)[C@H]2O)[C@@H](O)[C@H](O)[C@H]1O)[C@H]1CC[C@]2(C)[C@@H]1[C@H](O)C[C@@H]1[C@@]3(C)CC[C@H](O[C@@H]4O[C@H](CO)[C@@H](O)[C@H](O)[C@H]4O[C@@H]4O[C@H](CO)[C@@H](O)[C@H](O)[C@H]4O)C(C)(C)[C@@H]3CC[C@]12C [Rb1, ginsenoside Rb1] | – | – |
| 176.63 ± 42.49 | 808 ± 382 | 861 ± 355 | 66.7 ± 32.8 | 9.33 ± 2.07 | 7.92 ± 6.73 | ≤ 9.33 | – | CC(C)=CCC[C@](C)(O[C@@H]1O[C@H](CO)[C@@H](O)[C@H](O)[C@H]1O)[C@H]1CC[C@]2(C)[C@@H]1[C@H](O)C[C@@H]1[C@@]3(C)CC[C@H](O)C(C)(C)[C@@H]3[C@@H](O[C@@H]3O[C@H](CO)[C@@H](O)[C@H](O)[C@H]3O)C[C@]12C [Rg1, ginsenoside Rg1] | – | – |
| – | 87.7 ± 20.7 | 91.7 ± 19.7 | 28.1 ± 13.1 | 1.24 ± 0.49 | 3.16 ± 1.73 | ≤ 1.63 | no significantly difference | CC(C)=CCC[C@](C)(O[C@@H]1O[C@H](CO)[C@@H](O)[C@H](O)[C@H]1O)[C@H]1CC[C@]2(C)[C@@H]1[C@H](O)C[C@@H]1[C@@]3(C)CC[C@H](O)C(C)(C)[C@@H]3[C@@H](O[C@@H]3O[C@H](CO)[C@@H](O)[C@H](O)[C@H]3O[C@@H]3O[C@@H](C)[C@H](O)[C@@H](O)[C@H]3O)C[C@]12C [Re, ginsenoside Re] | – | – |
